Assay [1] addresses T1, Polycomb protein EED (Homo sapiens, UniProt O75530). The assay can be described thus: Inhibition of pyrrolidine inhibitor-based oregon-green probe binding to GST-tagged EED (unknown origin) after 1 hr by assay explorer integrated LanthaScreen TR-FRET assay. The method in brief: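 On the integrated platform, HPLC fractions were quantified by charged aerosol detection (calibrated with ketoprofen) and dissolved in DMSO to 10 mM stocks. An 11-point, 3-fold serial dilution followed. 50 nL of each dilution was pin-transferred into 10 µL assay buffer (0.5% DMSO final) and incubated 1 h at 25 °C. TR-FRET was read on EnVision, and activity was obtained by curve fitting.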
For orientation: Time-resolved FRET reads energy transfer from a long-lived donor to a nearby acceptor.

The target in assay [2] is T1, Polycomb protein EED. The assay can be described thus: Inhibition of pyrrolidine inhibitor-based oregon-green probe binding to GST-tagged EED (unknown origin) after 1 hr by LanthaScreen TR-FRET assay. The method in brief: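 Compounds were made, purified and tested conventionally as separate steps, under the same assay conditions as the integrated run. Compound in DMSO was added to assay buffer (0.5% DMSO final) and incubated 1 h at 25 °C. The TR-FRET signal was read on a plate reader, and activity was derived by curve fitting.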

The source of these data is ChEMBL document CHEMBL3992570, “Integrated Platform for Expedited Synthesis-Purification-Testing of Small Molecule Libraries” (ACS Med Chem Lett, 2017).

Usually IC50 stands for the point on the concentration scale where inhibition reaches its midpoint. Higher therefore signals lower potency.

T1 sequence (O75530 whole entry): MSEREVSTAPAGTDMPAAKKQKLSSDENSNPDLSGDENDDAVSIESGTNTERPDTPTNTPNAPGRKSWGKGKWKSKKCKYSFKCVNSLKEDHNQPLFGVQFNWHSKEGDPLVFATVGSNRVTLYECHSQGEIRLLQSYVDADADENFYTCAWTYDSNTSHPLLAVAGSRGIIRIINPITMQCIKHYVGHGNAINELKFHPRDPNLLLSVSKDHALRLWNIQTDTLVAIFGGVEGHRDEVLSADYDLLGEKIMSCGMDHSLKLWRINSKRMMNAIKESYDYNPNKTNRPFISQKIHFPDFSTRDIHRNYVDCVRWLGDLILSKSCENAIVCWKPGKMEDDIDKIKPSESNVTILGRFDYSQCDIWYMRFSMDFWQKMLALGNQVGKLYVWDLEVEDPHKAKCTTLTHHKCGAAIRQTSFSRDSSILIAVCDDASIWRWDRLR

Take `CC(=O)NC1CCN(c2ccc([C@H]3CN(Cc4c(C)cccc4F)C[C@@H]3N(C)C)cc2)CC1`: the results for the IC50 on Polycomb protein EED [1] and on Polycomb protein EED [2] were 40 nM and 160 nM, respectively. On the same counts, the results for `Cc1cccc(F)c1CN1C[C@H](c2ccc(N3CCN(S(=O)(=O)c4cccc(F)c4)CC3)cc2)[C@@H](N(C)C)C1` are 40 nM and 50 nM.

For the molecule `Cc1cc([C@H]2CN(Cc3c(C)cccc3F)C[C@@H]2N(C)C)ccc1C(=O)NCc1ccncc1`, the half-inhibitory concentration (IC50) was found to be 70 nM on Polycomb protein EED [1] and 110 nM on Polycomb protein EED [2]. On to `CC(=O)N[C@H]1CCN(c2ccc([C@H]3CN(Cc4c(C)cccc4F)C[C@@H]3N(C)C)cc2)C1`, for which the values for the IC50 at Polycomb protein EED [1] and on Polycomb protein EED [2] were 90 nM and 240 nM, respectively. As to `Cc1cccc(F)c1CN1C[C@H](c2ccc(N3CCC(C#N)CC3)cc2)[C@@H](N(C)C)C1`, the IC50 at Polycomb protein EED [1] turned out to be 70 nM; at Polycomb protein EED [2] it was 140 nM. Regarding `Cc1cc([C@H]2CN(Cc3c(C)cccc3F)C[C@@H]2N(C)C)ccc1C(=O)N1CCN(C)CC1`, the IC50 stood at 260 nM on Polycomb protein EED [1] and 480 nM on Polycomb protein EED [2]. In the case of `Cc1cccc(F)c1CN1C[C@H](c2ccc(N3CCC(N(C)C)CC3)cc2)[C@@H](N(C)C)C1`, the IC50 is 40 nM on Polycomb protein EED [1] and 100 nM on Polycomb protein EED [2]. Turning to `Cc1ccc(S(=O)(=O)N2CCN(c3ccc([C@H]4CN(Cc5c(C)cccc5F)C[C@@H]4N(C)C)cc3)CC2)cc1`, the IC50 at Polycomb protein EED [1] worked out at 50 nM; at Polycomb protein EED [2], 80 nM. For the molecule `Cc1cccc(F)c1CN1C[C@H](c2ccc(N3CCC(N4CCOCC4)CC3)cc2)[C@@H](N(C)C)C1`, the IC50 on Polycomb protein EED [1] amounted to 40 nM; on Polycomb protein EED [2], 60 nM. As for `Cc1cccc(F)c1CN1C[C@H](c2ccc(N3CCN(c4ccncc4)CC3)cc2)[C@@H](N(C)C)C1`, the IC50 at Polycomb protein EED [1] and at Polycomb protein EED [2] was 10 nM throughout.

For the molecule `Cc1cc([C@H]2CN(Cc3c(C)cccc3F)C[C@@H]2N(C)C)ccc1C(=O)NCc1ccccn1`, the IC50 was found to be 70 nM on Polycomb protein EED [1] and 80 nM at Polycomb protein EED [2]. For the molecule `Cc1cccc(F)c1CN1C[C@H](c2ccc(N3CCn4ccnc4C3)cc2)[C@@H](N(C)C)C1`, the IC50 turned out to be 70 nM at Polycomb protein EED [1] and 100 nM on Polycomb protein EED [2]. Consider `Cc1cccc(F)c1CN1C[C@H](c2ccc(N3CCN(c4ccccc4)CC3)cc2)[C@@H](N(C)C)C1`, for which the IC50 was determined as 50 nM at Polycomb protein EED [1] and 90 nM on Polycomb protein EED [2]. On the same counts, the results for `CCN(CC)C(=O)c1ccc([C@H]2CN(Cc3c(C)cccc3F)C[C@@H]2N(C)C)cc1C` are 100 nM and 250 nM. As to `Cc1ccc(N2CCN(c3ccc([C@H]4CN(Cc5c(C)cccc5F)C[C@@H]4N(C)C)cc3)CC2)cc1`, the results for the concentration for half-maximal inhibition (IC50) on Polycomb protein EED [1] and on Polycomb protein EED [2] were 150 nM and 220 nM, respectively.

Take `Cc1cccc(F)c1CN1C[C@H](c2ccc(N3CCN(c4ccccc4S(C)(=O)=O)CC3)cc2)[C@@H](N(C)C)C1`: the results for the concentration for half-maximal inhibition (IC50) on Polycomb protein EED [1] and at Polycomb protein EED [2] were 70 nM and 190 nM, respectively. `Cc1cc([C@H]2CN(Cc3c(C)cccc3F)C[C@@H]2N(C)C)ccc1C(=O)N(C)C`: the IC50 on Polycomb protein EED [1] was found to be 110 nM; on Polycomb protein EED [2] it was 180 nM. Consider `Cc1cc([C@H]2CN(Cc3c(C)cccc3F)C[C@@H]2N(C)C)ccc1C(=O)N1CCN(CCO)CC1`, for which the IC50 at Polycomb protein EED [1] worked out at 270 nM; at Polycomb protein EED [2] it was 380 nM. Turning to `Cc1cc([C@H]2CN(Cc3c(C)cccc3F)C[C@@H]2N(C)C)ccc1C(=O)Nc1cccnc1`, the IC50 on Polycomb protein EED [1] was found to be 80 nM; on Polycomb protein EED [2] it was 100 nM.

In the case of `Cc1cccc(F)c1CN1C[C@H](c2ccc(N3CCC(C)CC3)cc2)[C@@H](N(C)C)C1`, the half-inhibitory concentration (IC50) at Polycomb protein EED [1] was 40 nM; at Polycomb protein EED [2], 140 nM. As for `CC(=O)N[C@@H]1CCN(c2ccc([C@H]3CN(Cc4c(C)cccc4F)C[C@@H]3N(C)C)cc2)C1`, the IC50 on Polycomb protein EED [1] amounted to 160 nM. Take `Cc1cccc(F)c1CN1C[C@H](c2ccc(N3CCN(c4nccs4)CC3)cc2)[C@@H](N(C)C)C1`: the IC50 on Polycomb protein EED [1] came out at 30 nM; on Polycomb protein EED [2], 40 nM. Consider `Cc1cc([C@H]2CN(Cc3c(C)cccc3F)C[C@@H]2N(C)C)ccc1C(=O)NCCN(C)C`, for which the IC50 on Polycomb protein EED [1] amounted to 80 nM; at Polycomb protein EED [2], 150 nM. For the molecule `Cc1cccc(F)c1CN1C[C@H](c2ccc(N(C)C3CCN(C)CC3)cc2)[C@@H](N(C)C)C1`, the IC50 on Polycomb protein EED [1] was determined as 90 nM; at Polycomb protein EED [2] it was 350 nM.
